Results on one compound are retold here after ChEMBL document CHEMBL2176901, “Pyrrolo[3,4-h]quinolinones a new class of photochemotherapeutic agents” (Bioorg Med Chem, 2011).

The subject of data set [1] is Jurkat. In words: Induction of apoptosis in 3.75 J/cm'2 UV-A irradiated human Jurkat cells assessed as early apoptotic cells at 10 uM after 24 hrs by Annexin-V-FITC and propidium iodide based flow cytometry (reference value: 1.9 %). Format: functional. For orientation: Flow cytometry measures light scatter and fluorescence of single cells or particles in a stream.
In data set [2] the test system is Jurkat. As to the kind of experiment: Cell cycle arrest in UV-A irradiated human Jurkat cells assessed as accumulation at S phase at 10 uM after 24 hrs by propidium iodide based flow cytometry (reference value: 25.3 %). It is filed as functional. The essentials: (§1)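 Exponentially growing Jurkat cells (5×10^5) irradiated with UV-A (365 nm lamp, 2.5 J/cm²) in presence of compound. After 24 h: fixed in ice-cold 70% ethanol, lysed with RNAse A, stained with PI (10 µg/ml), analysed by flow cytometry. Phases calculated on living cells; subG1 is hypodiploid DNA peak.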

Data set [3] has as its system Jurkat. As to the kind of experiment: Phototoxicity in 2.5 J/cm'2 UV-A irradiated human Jurkat cells after 72 hrs by MTT assay. To be noted: light or radiation study. It is filed as functional, cell-based. The procedure, abridged: (§2)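 HL-60 and Jurkat (8×10³/well, RPMI-1640) and MCF-7, LoVo, NCTC-2544 (5×10³/well; DMEM or Ham's F12) preincubated 18 h at 37 °C, 5% CO₂. Compound in DMSO diluted in HBSS pH 7.2, 30 min at 37 °C, then UV-A at 2.5 or 3.75 J/cm². Medium replaced, 72 h incubation, MTT read-out. IC50 as mean ± SEM of three experiments.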
(Tetrazolium dyes change colour on reduction, which living cells bring about.)

Data set [4] relates to Nucleic Acid. In words: Binding affinity to salmon testes DNA at drug/DNA ratio of 0.02 by linear dichroism analysis. Format: nucleic-acid assay. To be noted: Salmonidae. The procedure, abridged:
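Flow linear dichroism in 10 mM phosphate buffer pH 7.2. Samples oriented in a rotating cylindrical cuvette (0.14 cm path, 800 rpm) at several drug/DNA ratios.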

The test system of data set [5] is Nucleic Acid. In words: Binding affinity to salmon testes DNA at 10 uM by fluorescence titration. It is filed as nucleic-acid assay. To be noted: Salmonidae. The procedure, abridged: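 Fluorimetric titration of compound (10 μM) with increasing stDNA (0 to 100 μM) in 10 mM phosphate buffer pH 7.2; quenching of compound fluorescence monitored.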
Data set [6] in a line: Drug uptake in lysosome of human NCTC-2544 cells at 10 uM after 2 hrs by fluorescence microphotography. Format: ADME, cell-based. To be noted: nctc-2544, 2 h. The procedure, abridged: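 NCTC-2544 cells attached in Petri dishes, given compound at 10 μM for 2 h, washed with HBSS. Then 30 min with Rhodamine 123 (mitochondria), LysoTracker RED, CellMask Orange (plasma membrane) or ER-Tracker. Blue compound fluorescence overlaid on probe images by video-confocal microscopy.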

The subject of data set [7] is Jurkat. As to the kind of experiment: Induction of apoptosis in 3.75 J/cm'2 UV-A irradiated human Jurkat cells assessed as early apoptotic cells at 5 uM after 24 hrs by Annexin-V-FITC and propidium iodide based flow cytometry (reference value: 1.9 %). It is filed as functional.
Data set [8] deals with Jurkat. In words: Induction of apoptosis in 3.75 J/cm'2 UV-A irradiated human Jurkat cells assessed as necrotic cells at 5 uM after 24 hrs by Annexin-V-FITC and propidium iodide based flow cytometry (reference value: 4.2 %). It is filed as functional.
Data set [9] relates to MCF7. As to the kind of experiment: Phototoxicity in 2.5 J/cm'2 UV-A irradiated human MCF7 cells assessed as cell viability after 72 hrs by MTT assay in presence of radical scavenger DMTU. Format: functional, cell-based. The procedure, abridged: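 MCF-7 cells given compound plus scavenger in HBSS, 30 min at 37 °C, then UV-A (2.5 J/cm², 365 nm lamp). Medium replaced; viability by MTT after 72 h. Means ± SEM of at least three independent experiments.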

A short description of data set [10]: Phototoxicity in 2.5 J/cm'2 UV-A irradiated human NCTC-2544 cells after 72 hrs by MTT assay. It is filed as functional, cell-based. To be noted: NCTC-2544, light or radiation study. The procedure, abridged:
as §2

Data set [11] can be described thus: Photodegradation of the compound in DMSO assessed as formation of photoproducts at 20 uM at 1.3 to 14.1 J/cm'2 UV-A irradiation. Format: physicochemical. The procedure, abridged: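 Compound solutions at 20 μM in DMSO exposed to increasing UV-A doses (HPW 125 lamps, mainly 365 nm, 4.0 mW cm⁻²). Absorption spectra recorded after each dose; isosbestic points noted.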

Data set [12] deals with Jurkat. As to the kind of experiment: Induction of apoptosis in UV-A irradiated human Jurkat cells assessed as increase in number of damaged lysosomes at 5 to 10 uM by acridine orange-based flow cytometry. It is filed as functional, cell-based. The essentials: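 Lysosomal stability in Jurkat cells 6, 12 and 24 h after UV-A (2.5 J/cm²) with compound. Cells resuspended in RPMI-1640 with 1 µM acridine orange; flow cytometry, excitation 488 nm, emission in FL3. Mean ± SEM of three experiments.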

Data set [13] concerns HL-60. As to the kind of experiment: Phototoxicity in 2.5 J/cm'2 UV-A irradiated human HL60 cells after 72 hrs by MTT assay. Format: functional, cell-based. To be noted: HL-60, light or radiation study. The essentials:
as §2

Data set [14] concerns Jurkat. In words: Cell cycle arrest in UV-A irradiated human Jurkat cells assessed as accumulation at G2/M phase at 10 uM after 24 hrs by propidium iodide based flow cytometry (reference value: 10.3 %). Format: functional. The essentials:
as §1

Data set [15] relates to LoVo. In words: Phototoxicity in 3.75 J/cm'2 UV-A irradiated human LoVo cells after 72 hrs by MTT assay. It is filed as functional, cell-based. The conditions noted are these: light or radiation study. The procedure, abridged: (§3)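 Seeded at 5 × 10³ cells/well with 10% FBS: MCF-7 and NCTC-2544 in DMEM, LoVo in Ham's F12. Pre-incubated 18 h at 37 °C, 5% CO2. Compound (DMSO stock diluted in HBSS pH 7.2) was applied for 30 min at 37 °C, then UV-A irradiation (mainly 365 nm, 4.0 mW/cm²). Medium was restored for 72 h before MTT. IC50 is the mean ± SEM of three experiences.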

In data set [16] the test system is MCF7. In words: Phototoxicity in 3.75 J/cm'2 UV-A irradiated human MCF7 cells after 72 hrs by MTT assay. It is filed as functional, cell-based. The conditions noted are these: MCF7, light or radiation study. The essentials: as §3
Data set [17] relates to Jurkat. As to the kind of experiment: Induction of lipid peroxidation in 2.5 J/cm'2 UV-A irradiated human Jurkat cells assessed as increase in TBARS formation after 24 hrs by thiobarbituric acid assay. It is filed as functional, cell-based. The essentials: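 Lipid peroxidation measured as MDA–thiobarbituric acid adducts, with BHT added to samples; calibrated to a 1,1,3,3-tetraethoxypropane standard curve; protein by Peterson method.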

Data set [18] concerns Jurkat. As to the kind of experiment: Induction of apoptosis in 3.75 J/cm'2 UV-A irradiated human Jurkat cells assessed as necrotic cells at 10 uM after 24 hrs by Annexin-V-FITC and propidium iodide based flow cytometry (reference value: 4.2 %). It is filed as functional.
A short description of data set [19]: Phototoxicity in 3.75 J/cm'2 UV-A irradiated human NCTC-2544 cells after 72 hrs by MTT assay. It is filed as functional, cell-based. To be noted: NCTC-2544, light or radiation study. The procedure, abridged: as §3
For data set [20], the system named is Jurkat. In words: Induction of apoptosis in 3.75 J/cm'2 UV-A irradiated human Jurkat cells assessed as late apoptotic cells at 5 uM after 24 hrs by Annexin-V-FITC and propidium iodide based flow cytometry (reference value: 2.9 %). It is filed as functional.
Data set [21] deals with MCF7. In words: Phototoxicity in 2.5 J/cm'2 UV-A irradiated human MCF7 cells after 72 hrs by MTT assay. Format: functional, cell-based. The conditions noted are these: MCF7, light or radiation study. The procedure, abridged: as §2
Data set [22] deals with Nucleic Acid. In words: Induction of photo-induced Escherichia coli pBR322 DNA damage at drug:DNA ratio of 3:1 by agarose gel electrophoresis in presence of endonuclease III.
Data set [23] concerns HL-60. As to the kind of experiment: Phototoxicity in 3.75 J/cm'2 UV-A irradiated human HL60 cells after 72 hrs by MTT assay. It is filed as functional, cell-based. The conditions noted are these: HL-60, light or radiation study. The essentials:
as §2

Each structure is given as a SMILES string. Calls of active or inactive are those of the source. The calls are words filed in the database; no cut-off is given here.

On to `CCOC(=O)c1c2c(c(C)n1C)-c1c(cc(S(=O)(=O)c3ccccc3)c(=O)n1C)CC2`, for which the Activity in [1] was 23.9%; in data set [2], 55.6%; in data set [7] it was 14.4%; in data set [8] it was 4.5%; in data set [14], 5.3%; in [17], “Dose-dependent effect”. Also, the Activity worked out at 8.6% in [18] and 11% in [20]. Moreover, the IC50 in data set [3] stood at 1.2 µM; in data set [10], 2.4 µM; in data set [13], 1.2 µM; in [15], 0.4 µM; in [16], 1.3 µM; in data set [19], 1.3 µM. In addition, the values for the IC50 in data set [21] and in data set [23] were 1.7 µM and 0.9 µM, respectively. For the same compound, the result in data set [4], in data set [5] and in [9] was inactive. The Drug uptake result in data set [6] is on record as “Active”. Further, in [11], the Stability result is given as “Unstable”. Besides, the outcome in [12] and in data set [22] was Active.

In general, IC50 refers to the midpoint of a concentration-inhibition curve. A high value points to weaker potency in that assay.
